Published values from different studies.
Each line is one published result; the experiments were not run side by side.
Target: Serine/threonine-protein kinase D2 (PRKD2, Homo sapiens, UniProt Q9BZL6)
Sequence (Q9BZL6 1-878, as in one of the studies): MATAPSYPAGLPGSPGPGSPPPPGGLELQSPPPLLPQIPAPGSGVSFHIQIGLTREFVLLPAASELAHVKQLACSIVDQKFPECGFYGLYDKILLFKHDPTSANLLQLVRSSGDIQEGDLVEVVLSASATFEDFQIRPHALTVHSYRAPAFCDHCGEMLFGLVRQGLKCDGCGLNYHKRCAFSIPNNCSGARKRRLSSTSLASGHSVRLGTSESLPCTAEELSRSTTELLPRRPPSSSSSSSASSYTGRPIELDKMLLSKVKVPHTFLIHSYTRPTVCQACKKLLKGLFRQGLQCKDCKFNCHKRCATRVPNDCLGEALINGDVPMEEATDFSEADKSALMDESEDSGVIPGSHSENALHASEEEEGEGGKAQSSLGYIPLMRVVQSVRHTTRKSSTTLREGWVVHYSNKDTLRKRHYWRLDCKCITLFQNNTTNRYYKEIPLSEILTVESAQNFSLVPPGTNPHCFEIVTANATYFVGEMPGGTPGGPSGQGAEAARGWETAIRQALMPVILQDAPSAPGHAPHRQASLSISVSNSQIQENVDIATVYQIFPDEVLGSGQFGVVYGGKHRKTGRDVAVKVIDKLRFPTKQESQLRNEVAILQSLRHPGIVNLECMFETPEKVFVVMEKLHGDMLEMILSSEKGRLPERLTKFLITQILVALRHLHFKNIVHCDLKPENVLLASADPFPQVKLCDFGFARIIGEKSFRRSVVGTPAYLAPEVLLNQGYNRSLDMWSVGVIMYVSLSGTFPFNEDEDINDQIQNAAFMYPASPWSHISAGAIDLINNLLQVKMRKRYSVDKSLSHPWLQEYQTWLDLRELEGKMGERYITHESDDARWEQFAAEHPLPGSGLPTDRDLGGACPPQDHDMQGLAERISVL

Cn1nc(C(F)(F)F)cc1-c1cnc(N2CCc3cc(S(=O)(=O)Nc4c(F)cc(Cl)cc4F)cc(N4CCCC4=O)c32)nc1  remaining binding (cell-free assay; competition with immobilised ligand; 1 µM): 95%
CCN(CC)CCNC(=O)c1c(C)[nH]c(/C=C2\C(=O)Nc3ccc(F)cc32)c1C  inhibition (enzyme activity; inhibitor; 10 µM): 88%
Cc1cc(NC(=O)c2cccc3cc(-c4cccc5[nH]nc(N)c45)ccc23)ccc1F  activity vs control (enzyme activity; inhibitor; 0.1 µM): 91%
CC/C(=N\NC(=O)NCc1cccc(O)c1)c1ccc(O)c(C)c1O  inhibition (enzyme activity; inhibitor; 0.1 µM): -11.5%
CNC(=O)c1cc(Oc2ccc(NC(=O)Nc3ccc(Cl)c(C(F)(F)F)c3)cc2)ccn1  inhibition (enzyme activity; inhibitor; 10 µM): 15%
O=C1NC(=O)c2cc(Nc3ccc(F)cc3)c(Nc3ccc(F)cc3)cc21  remaining signal (cell-free assay; 0.5 µM): 86.8%
CCOc1cc(-c2nncn2C)ccc1Nc1ncc2cc(C)nc(NCC(C)(C)C)c2n1  inhibition (enzyme activity; inhibitor; FRET; 1 µM): < 15%
CC(C)(O)[C@H]1CC[C@H](Nc2ccc3ncc(-c4cccc(C(F)(F)F)c4)n3n2)CC1  remaining activity (enzyme activity; inhibitor; 1 µM): 92%
COc1cc2ncnc(Nc3ccc(Oc4ccccc4)cc3C)c2cc1OC  inhibition (enzyme activity; inhibitor; 1 µM): 9%
Cc1sc(C(=O)NC2COC2)cc1-n1cc(NC(=O)Nc2c(F)cccc2Cl)cn1  remaining activity (enzyme activity; inhibitor; 10 µM): 95.7%
Cn1nc(C(=O)NCc2ccc(C(=O)O)cc2)cc1-c1ccc2[nH]ccc2c1  remaining binding (cell-free assay; competition with immobilised ligand; 0.1 µM): 100%
Cc1ccc(C(=O)NCc2ccsc2)cc1C#Cc1cn(C(C)C)c2ncnc(N)c12  activity vs control (enzyme activity; inhibitor; 1 µM): 71%
CC(C)(C)c1nc(-c2cccc(NS(=O)(=O)c3c(F)cccc3F)c2F)c(-c2ccnc(N)n2)s1  remaining activity (enzyme activity; inhibitor; radiometric; 1 µM): 30%
Cc1ccc(Nc2nccc(N(C)c3ccc4c(C)n(C)nc4c3)n2)cc1S(N)(=O)=O  inhibition (enzyme activity; inhibitor; 10 µM): 15%
Cn1c2c(c3ccc(Cl)c(Cl)c31)C(C#N)C1(CCNCC1)NC2=O (racemic)  ΔTm (thermal stability; DSF; 10 µM): 0.9 °C
Cn1cnc(Br)c1C1=CN(c2ncnc3[nH]cnc23)CCS1  inhibition (enzyme activity; inhibitor; radiometric; 50 nM): 19.1%
COc1cc2c(N3CCN(C(=O)Nc4ccc(OC(C)C)cc4)CC3)ncnc2cc1OCCCN1CCCCC1  remaining signal (cell-free assay; 0.5 µM): 96.4%
CC1(C)NC(=O)c2[nH]c3c(Cl)c(Cl)ccc3c2C1C#N (stereo not shown)  ΔTm (thermal stability; DSF; 10 µM): -0.1 °C
CSc1cccnc1N1CCN(Cc2nc3ccccc3[nH]2)CC1  remaining binding (cell-free assay; competition with immobilised ligand; 1 µM): 100%
N#CCCc1ccc2c(c1)-c1[nH]c3ccc([N+](=O)[O-])cc3c1CC(=O)N2  remaining signal (cell-free assay; 0.5 µM): 94.2%
Cn1c2c(c3ccc(Cl)c(Cl)c31)C(C#N)C1(CCN(C(=O)OC(C)(C)C)CC1)NC2=O (racemic)  ΔTm (thermal stability; DSF; 10 µM): 0 °C
Cn1cncc1C1=CN(c2ncnc3[nH]cnc23)CCS1  inhibition (enzyme activity; inhibitor; radiometric; 2 µM): 93.1%
Cn1c2c(c3ccc(Cl)c(Cl)c31)C(C#N)C(C)(C)NC2=O (stereo not shown)  ΔTm (thermal stability; DSF; 10 µM): 0.2 °C
Nc1cnc(N2CCc3cc(S(=O)(=O)Nc4c(F)cc(Cl)cc4F)cc(N4CCCC4=O)c32)nc1  remaining binding (cell-free assay; competition with immobilised ligand; 1 µM): 100%
CCCOc1ccc(OC)c(F)c1C(=O)c1ccc(C(=O)N[C@@H]2CNC[C@H]2NC(=O)c2ccc3[nH]ncc3c2)cc1  remaining activity (enzyme activity; inhibitor; 10 µM): 48%
CC(=O)Nc1c(C(C)=O)c(=O)n(C)c2nc(-c3ccc(Cl)cc3Cl)c(-c3ccc(Cl)cc3)cc12  remaining binding (cell-free assay; competition with immobilised ligand; 1 µM): 100%
Nc1ncnc2occ(-c3ccc(NC(=O)Nc4cc(C(F)(F)F)ccc4F)cc3)c12  remaining signal (cell-free assay; inhibitor; 20 µM): 43%
C[C@@]1(Cc2ccc(C#N)cc2)C(=O)N(c2cc(Cl)cc(Cl)c2)c2ncc(C(=O)NC3(c4nc(C5CCC5)no4)CC3)n21  remaining binding (cell-free assay; competition with immobilised ligand; 1 µM): 100%
Cc1ccc(C(=O)Nc2ccc(CN3CCN(C)CC3)c(C(F)(F)F)c2)cc1C#Cc1cnc2cccnn12  remaining activity (enzyme activity; inhibitor; 23.5 nM): 95%
Cn1c2c(c3ccc(Cl)c(Cl)c31)C(C#N)C1(CCCC1)NC2=O (stereo not shown)  ΔTm (thermal stability; DSF; 10 µM): -0.1 °C
Cc1cc(C)c(-n2ccn3nc(-c4cccnc4)cc23)cc1NC(=O)c1cc(C#N)cc(S(F)(F)(F)(F)F)c1  remaining binding (cell-free assay; competition with immobilised ligand; 0.1 µM): 100%
Cn1c2c(Cl)c(Cl)ccc2c2cc[nH]c(=O)c21  ΔTm (thermal stability; DSF; 10 µM): 0.4 °C
Cc1c(NC(=O)c2cc(C(N)=O)nc3cc(F)ccc23)c(C(F)(F)F)nn1Cc1ccc(C(C)(C)C)cc1  remaining binding (cell-free assay; competition with immobilised ligand; 1 µM): 100%
COc1cccc2c(NCc3ccccc3)nc(-n3c(N)nc4ccccc43)nc12  inhibition (target engagement in cells; inhibitor; chemoproteomics; 20 mM): -4.3%
